The nature of data set [1]: Intrinsic clearance in Wistar Han rat hepatocytes measured per 10^6 cells. It counts as ADME, cell-based, Hepatocyte. The note with it: read-out: CLH.
A short description of data set [2]: Octanol-phosphate buffer partition coefficient, log D of the compound at pH 7.4 by shake flask method. It counts as physicochemical. The essentials: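 Shake-flask partition between n-octanol and 10 mM phosphate buffer at pH 7.4. Shaken 1 h at 1200 rpm to reach equilibrium. Phases analysed by LC/UV, with MS for mass confirmation.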
The test system of a further data set is Rattus norvegicus. Description: Volume of distribution in Wistar Han rat at 10 mg/kg, iv administered as infusion and po. The note with it: in vivo. Also on record: dose 10 mg/kg, route oral. It counts as ADME, organism-based. Summed up:
(§1)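 Single iv dose (3 mg/kg bolus, or 10 mg/kg infusion, per line). Rats in groups of three, bolus via cannulated jugular vein. Male beagle dogs (n = 3), iv as 15 min infusion, sampled 0 to 24 h. Serial whole-blood samples taken at time intervals. Plasma levels measured by LC-MS/MS. Parameters estimated by non-compartmental analysis.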

Data set [3] is described as follows: Intrinsic clearance in human hepatocytes measured per 10^6 cells. It counts as ADME, cell-based, Hepatocyte. Conditions: read-out: CLH.
Data set [4] can be described thus: AUC in Beagle dog at 10 mg/kg, iv administered as infusion. The format is ADME, organism-based, Canis lupus familiaris. Also on record: dose 10 mg/kg, route intravenous. Conditions: plasma. Summed up: as §1
Data set [5] in a line: Dissociation constant, pKa of the compound by pH metric assay. The format is physicochemical. The essentials: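 pH-metric titration on an automated titrator, run in triplicate. Accuracy about 0.02 log units.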
A short description of data set [6]: Intrinsic clearance in Beagle dog hepatocytes measured per 10^6 cells. Conditions: read-out: CLH. It counts as ADME, cell-based, Canis lupus familiaris, Hepatocyte.
The subject of data set [7] is Staphylococcus aureus. As to the kind of experiment: Antibacterial activity against methicillin-susceptible Staphylococcus aureus after 18 to 24 hrs by CLSI broth microdilution method. The format is functional. On the technique in general: Dilution methods test growth across graded concentrations, often in twofold steps.
A short description of data set [8]: Half life in Beagle dog at 10 mg/kg, iv administered as infusion and po. On the set-up: dose 10 mg/kg, route oral. Conditions: in vivo. The format is ADME, organism-based, Canis lupus familiaris.
A short description of data set [9]: Inhibition of Escherichia coli DNA topoisomerase 4 subunit ParC/DNA topoisomerase 4 subunit ParE ATPase activity after 24 hrs by malachite green staining-based colorimetric assay.
A short description of data set [10]: Fraction unbound in human plasma at 10 uM by equilibrium dialysis method. It counts as ADME, cell-free. Summed up: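 Equilibrium dialysis. Compound at 10 μM in the plasma (donor) chamber against phosphate buffer, rotated at 37 °C for 16 h. Drug in the plasma and buffer samples quantified by LC-MS/MS after methanol protein precipitation with internal standard. Standard curve 10 nM to 10 μM.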
A general note: In equilibrium dialysis free small molecules cross a membrane that holds back macromolecules.

Data set [11] is described as follows: AUC in Wistar Han rat at 10 mg/kg, iv administered as infusion. On the set-up: dose 10 mg/kg, route intravenous. Conditions: plasma. It counts as ADME, organism-based. Summed up:
as §1

The next data set has as its system Streptococcus pneumoniae. Description: Antibacterial activity against penicillin-susceptible Streptococcus pneumoniae D39 after 18 to 24 hrs by CLSI broth microdilution method. It counts as functional.
Another data set concerns Escherichia coli. Description: Antibacterial activity against Escherichia coli W3110 after 18 to 24 hrs by CLSI broth microdilution method. The format is functional.
The subject of another data set is Canis familiaris. Description: Volume of distribution in Beagle dog at 10 mg/kg, iv administered as infusion and po. The format is ADME, organism-based, Canis lupus familiaris. On the set-up: dose 10 mg/kg, route oral. The note with it: in vivo. Summed up: as §1
The subject of the next data set is Pseudomonas aeruginosa. As to the kind of experiment: Antibacterial activity against Pseudomonas aeruginosa PAO1 after 18 to 24 hrs by CLSI broth microdilution method. It counts as functional.
Data set [12] has as its target T1, Voltage-gated inwardly rectifying potassium channel KCNH2 (Homo sapiens, UniProt Q12809). Description: Inhibition of human ERG by Ionworks assay. For orientation: Patch clamp records ionic current or voltage across a cell membrane.
For data set [13], the target named is T1, Voltage-gated inwardly rectifying potassium channel KCNH2. As to the kind of experiment: Displacement of [3H]-astemizole from human ERG expressed in HEK293 cells after 60 mins by liquid scintillation counter. It counts as cell-based.
Data set [14] concerns Staphylococcus aureus. As to the kind of experiment: Antibacterial activity against linezolid-resistant Staphylococcus aureus ARC 3583 after 18 to 24 hrs by CLSI broth microdilution method. It counts as functional. Summed up:
(§2)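 CLSI broth microdilution in Mueller Hinton Broth 2. Inocula prepared from blood agar plates grown at 35 °C for 18–24 h. Compound in DMSO, 2% DMSO final, 11 doubling dilutions from 64 to 0.06 μg/mL. Plates read at 620 nm.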

Data set [15] concerns Staphylococcus aureus. Description: Antibacterial activity against community acquired methicillin-resistant Staphylococcus aureus ARC 3189 after 18 to 24 hrs by CLSI broth microdilution method. It counts as functional. The essentials: as §2
Data set [16] has as its system Mus musculus. Description: AUC (infinity) in CD1 mouse infected with methicillin-resistant Staphylococcus aureus ARC 1692 at 40 mg/kg/day, ip. It counts as ADME, organism-based, Plasma. Also on record: dose 40 mg/kg/day, time infinity, route intraperitoneal. Conditions: in vivo.
In data set [17] the test system is Staphylococcus aureus. As to the kind of experiment: Antibacterial activity against hospital acquired methicillin-resistant Staphylococcus aureus ARC 1692 after 18 to 24 hrs by CLSI broth microdilution method. The format is functional. Summed up:
as §2

The test system of data set [18] is Mus musculus. As to the kind of experiment: AUC (infinity) in CD1 mouse infected with methicillin-resistant Staphylococcus aureus ARC 1692 at 80 mg/kg/day, ip. On the set-up: dose 80 mg/kg/day, time infinity, route intraperitoneal. Conditions: in vivo. The format is ADME, organism-based, Plasma.
The subject of data set [19] is Staphylococcus aureus. Description: Antibacterial activity against methicillin-resistant Staphylococcus aureus ARC 1692 in ABT-treated CD1 mouse neutropenic thigh infection model assessed as reduction in log10 CFU per gram of thigh at 40 mg/kg/day, ip qd starting 2 hrs post-infection measured after 24 hrs. The format is functional. The note with it: route intraperitoneal.

For data set [20], the system named is Staphylococcus aureus. As to the kind of experiment: Antibacterial activity against methicillin-resistant Staphylococcus aureus ARC 1692 in ABT-treated CD1 mouse neutropenic thigh infection model assessed as reduction in log10 CFU per gram of thigh at 80 mg/kg/day, ip qd starting 2 hrs post-infection measured after 24 hrs. Conditions: route intraperitoneal. The format is functional.

Data set [21] relates to Staphylococcus aureus. As to the kind of experiment: Antibacterial activity against vancomycin-resistant Staphylococcus aureus ARC 3186 after 18 to 24 hrs by CLSI broth microdilution method. It counts as functional. The essentials: as §2

In brackets after ≈: the same amount, converted by molar mass.

T1 sequence (Q12809 whole entry): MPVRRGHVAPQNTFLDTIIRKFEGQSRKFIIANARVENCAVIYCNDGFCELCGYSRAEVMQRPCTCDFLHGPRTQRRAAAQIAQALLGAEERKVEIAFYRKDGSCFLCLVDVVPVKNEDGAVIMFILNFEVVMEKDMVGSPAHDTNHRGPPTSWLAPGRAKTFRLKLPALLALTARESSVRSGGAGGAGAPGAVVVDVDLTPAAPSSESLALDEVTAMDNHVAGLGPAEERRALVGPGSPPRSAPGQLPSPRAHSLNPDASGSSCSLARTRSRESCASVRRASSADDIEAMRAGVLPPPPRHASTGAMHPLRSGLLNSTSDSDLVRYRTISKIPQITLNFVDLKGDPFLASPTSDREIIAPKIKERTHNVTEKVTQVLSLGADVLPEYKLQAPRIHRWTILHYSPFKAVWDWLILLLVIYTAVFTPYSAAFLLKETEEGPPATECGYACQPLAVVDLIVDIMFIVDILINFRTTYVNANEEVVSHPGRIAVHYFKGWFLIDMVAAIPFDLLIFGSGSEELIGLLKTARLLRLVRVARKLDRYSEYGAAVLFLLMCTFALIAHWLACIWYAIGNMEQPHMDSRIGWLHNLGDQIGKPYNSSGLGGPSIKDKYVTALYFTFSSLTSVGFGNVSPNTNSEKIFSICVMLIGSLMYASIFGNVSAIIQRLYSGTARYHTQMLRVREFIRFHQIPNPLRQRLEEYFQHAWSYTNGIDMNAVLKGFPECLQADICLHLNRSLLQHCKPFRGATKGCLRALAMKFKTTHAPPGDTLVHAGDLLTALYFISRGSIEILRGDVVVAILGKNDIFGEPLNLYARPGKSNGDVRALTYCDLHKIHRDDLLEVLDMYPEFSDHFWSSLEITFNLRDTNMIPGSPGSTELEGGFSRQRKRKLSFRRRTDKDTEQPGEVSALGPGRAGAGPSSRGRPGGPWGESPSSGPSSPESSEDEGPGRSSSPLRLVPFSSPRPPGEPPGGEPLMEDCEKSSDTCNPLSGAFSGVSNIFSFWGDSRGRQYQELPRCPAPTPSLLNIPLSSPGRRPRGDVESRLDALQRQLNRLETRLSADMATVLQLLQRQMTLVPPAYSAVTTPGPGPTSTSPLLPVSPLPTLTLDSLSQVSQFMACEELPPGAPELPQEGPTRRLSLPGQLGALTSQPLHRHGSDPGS

As usually defined, the logD is the decadic logarithm of the distribution of all forms, ionised or not, between an organic phase and buffer at a given pH. A low value points to a more hydrophilic compound. A word on the pKa: it is the pH at which an ionisable group is half protonated. As usually defined, the MIC is the least concentration at which growth counts as inhibited. Higher therefore signals a need for much substance. The half-life is how long it takes for the measured level to halve. Higher therefore signals slow decline. Broadly, the IC50 is the midpoint of a concentration-inhibition curve. A low value points to inhibition by little substance. Usually fraction unbound stands for the share of the substance not bound to proteins or other matrix. Read a high fraction unbound as much free substance. Consider `N#Cc1ccc2ccc(=O)n(CCN3CC[C@@H](NCc4ccc5c(n4)NC(=O)CO5)[C@@H](F)C3)c2c1`, for which the hepatocyte CLint in [1] was determined as 14 µL/min/1e6 cells; in data set [3], 2 µL/min/1e6 cells; in data set [6], 8.6 µL/min/1e6 cells. This compound returned a logD in data set [2] of 0.66. Further, the Vd worked out at 3 L/kg in the data set with Rattus norvegicus and 1.7 L/kg in the data set on Canis familiaris. For the same compound, the AUC stood at 25000 ng·h/mL in data set [4] and 2500 ng·h/mL in data set [11]. The same compound registered a pKa in data set [5] of 7.28. The minimum inhibitory concentration (MIC) was found to be 0.06 µg/mL (≈ 0.126 µM) against Staphylococcus aureus [7], 0.25 µg/mL (≈ 0.525 µM) against Streptococcus pneumoniae, 1 µg/mL (≈ 2.1 µM) in the data set on Escherichia coli and 8 µg/mL (≈ 16.8 µM) with Pseudomonas aeruginosa. In [8], this compound showed a half-life of 5.4 h. In data set [9], this compound had an IC50 of 0.011 µM. Besides, the fraction unbound at 10 µM in [10] turned out to be 0.2.

In turn, `N#Cc1ccc2ccc(=O)n(CCN3CC[C@H](NCc4cc5c(cn4)OCCO5)[C@@H](F)C3)c2c1` (single isomer, unassigned; enantiomer B) showed a logD in data set [2] of 1.53. In [5], the pKa is 6.66. Moreover, the MIC in the data set with Staphylococcus aureus [7] is 0.13 µg/mL (≈ 0.28 µM); in the data set on Streptococcus pneumoniae it was 0.25 µg/mL (≈ 0.539 µM); in the data set with Escherichia coli it was 8 µg/mL (≈ 17.3 µM); in the data set with Pseudomonas aeruginosa it was > 8 µg/mL. For the same compound, the IC50 worked out at 122 µM in data set [12], 0.016 µM in data set [9] and 57 µM in data set [13]. The same compound had a fraction unbound at 10 µM in [10] of 0.09.

In the case of `C[C@H]1COc2c(N3CCN(C)CC3)c(F)cc3c(=O)c(C(=O)O)cn1c23.C[C@H]1COc2c(N3CCN(C)CC3)c(F)cc3c(=O)c(C(=O)O)cn1c23.O` [LEVOFLOXACIN], the MIC was > 16 µg/mL in the data set on Staphylococcus aureus [14], 8 µg/mL in the data set on Staphylococcus aureus [15], 0.125 µg/mL against Staphylococcus aureus [17] and 16 µg/mL in the data set on Staphylococcus aureus [21]. The AUC in the data set on Mus musculus [16] worked out at 4 µg/h/mL; in the data set on Mus musculus [18] it was 11 µg/h/mL. Further, the log10cfu worked out at 0.3 in the data set on Staphylococcus aureus [19] and 1.4 in the data set with Staphylococcus aureus [20].

Regarding `CC(=O)NC[C@H]1CN(c2ccc(N3CCOCC3)c(F)c2)C(=O)O1` [LINEZOLID], the figures for the minimum inhibitory concentration (MIC) in the data set with Staphylococcus aureus [14] and against Staphylococcus aureus [21] were 16 µg/mL (≈ 47.4 µM) and 1 µg/mL (≈ 2.96 µM), respectively.
